From ChEMBL document CHEMBL1123362, “Resolution, absolute configuration, and cholinergic enantioselectivity of (+)- and (-)-cis-2-methyl-5-[(dimethylamino)methyl]-1,3-oxathiolane methiodide” (1986)
Several values for one entry are separate records, joined by “and”; a condition that tells them apart may be missing. Equal values may be shown once.

Key:
[1] = Equipotent molar ratio (EPMR) between ED50 and ED50 of carbachol calculated through the regression of the angular transformant of the fractional log concentration of agonist; assay type: functional
[2] = Compound was evaluated for the ratio of ED50 of nicotinic agonist (N) and ED50 of muscarinic agonist (M); assay type: functional
[3] = Potency was evaluated on frog rectus abdominis; assay type: functional, Rectus abdominis muscle
Cavia porcellus = organism: Cavia porcellus; test: Potency was evaluated on guinea pig ileum; assay type: functional
Summary of the method: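 Isolated ileum strip in aerated (O₂ with 5% CO₂) Tyrode-type salt solution (glucose 5 mM) at 37 °C. Isotonic contractions recorded at 1 g loading tension. After 30 min equilibration, cumulative concentration-response curves were run without reaching supramaximal concentrations. Potency expressed as equipotent molar ratio versus carbachol. EPMR averages compared by t-test (p < 0.05).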

**Q.** With `C[C@H]1O[C@H](CN(C)C)CS1` (stereo in doubt; (-)-10) [listing 1 of 2 here] as the molecule, how does the Ratio [1] read?
**A.** 2 and 2.8

**Q.** What about the Ratio [2] of the same molecule?
**A.** 26.6

**Q.** With `C[C@H]1O[C@H](CN(C)C)CS1` (racemic) [listing 1 of 2 here] as the molecule, how does the Ratio [2] read?
**A.** 61.6

**Q.** What does the source list for `C[C@H]1O[C@H](CN(C)C)CS1` (stereo in doubt; (+)-10) [listing 1 of 2 here]?
**A.** ED50 [3]: 1.84e-05; ED50 (Cavia porcellus): 6.13e-07

**Q.** With `C[C@H]1O[C@H](CN(C)C)CS1` (racemic) [listing 2 of 2 here] as the molecule, how does the ED50 [3] read?
**A.** 1.7e-05

**Q.** What about the ED50 (Cavia porcellus) of the same molecule?
**A.** 2.76e-07

**Q.** Which Ratio [1] does the source give for `C[N+](C)(C)CCOC(N)=O.[Cl-]` [CARBACHOL] here?
**A.** 1

**Q.** What about the ED50 [3] of the same molecule?
**A.** 4.04e-06

**Q.** What about the Ratio [2] of the same molecule?
**A.** 19.2

**Q.** What about the ED50 (Cavia porcellus) of the same molecule?
**A.** 2.11e-07

**Q.** Which ED50 [3] does the source give for `C[C@H]1O[C@H](CN(C)C)CS1` (stereo in doubt; (-)-10) [listing 2 of 2 here] here?
**A.** 1.12e-05

**Q.** And the ED50 (Cavia porcellus)?
**A.** 4.2e-07

**Q.** For `C[C@@H]1O[C@H](C[N+](C)(C)C)CS1` (racemic), which Ratio [2] is on record?
**A.** 642

**Q.** With `C[C@@H]1O[C@H](C[N+](C)(C)C)CS1` (stereo in doubt; (+)-1) as the molecule, how does the Ratio [2] read?
**A.** 537

**Q.** For `C[C@@H]1O[C@H](C[N+](C)(C)C)CS1` (stereo in doubt; (-)-1), which Ratio [2] is on record?
**A.** 64

**Q.** What does the source list for `C[C@H]1O[C@H](CN(C)C)CS1` (stereo in doubt; (+)-10) [listing 2 of 2 here]?
**A.** Ratio [1]: 3 and 4.5; Ratio [2]: 30

**Q.** Which ED50 [3] does the source give for `C[C@@H]1O[C@H](C[N+](C)(C)C)C[C@H]1O` [MUSCARINE] here?
**A.** >0.0005

**Q.** What about the Ratio [2] of the same molecule?
**A.** > 6300

**Q.** And the ED50 (Cavia porcellus)?
**A.** 7.94e-08
